Results taken from ChEMBL document CHEMBL2424517, “Eunicellin-based diterpenoids from the Formosan soft coral Klyxum molle with inhibitory activity on superoxide generation and elastase release by neutrophils” (J Nat Prod, 2013).

Tests used:
[1] = Antiinflammatory activity in human neutrophils assessed as inhibition of fMLP/CB-induced superoxide anion generation at 10 uM incubated for 5 mins prior to fMLP/CB challenge; type: functional; details: Neutrophil
Procedure, shortened: (§1)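 Neutrophils from healthy adult donors (20−30 y), enriched by dextran sedimentation, Ficoll Hypaque centrifugation and hypotonic lysis, held in Ca2+-free HBSS pH 7.4 at 4 °C. Cells (6 × 10^5/mL) with ferricytochrome c 0.5 mg/mL and Ca2+ 1 mM, 37 °C 2 min, DMSO control. CB 1 μg/mL 3 min, then fMLP 100 nM 10 min. O2•− read as SOD-inhibitable cytochrome c reduction. Mean ± SEM, n = 3 or 4.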

[2] = Antiinflammatory activity in human neutrophils assessed as inhibition of fMLP/CB-induced superoxide anion generation incubated for 5 mins prior to fMLP/CB challenge; type: functional, cell-based; details: Neutrophil; procedure, shortened: as §1
[3] = Antiinflammatory activity in human neutrophils assessed as inhibition of fMLP/CB-induced elastase release at 10 uM incubated for 5 mins prior to fMLP/CB challenge; type: functional; details: Neutrophil
Procedure, shortened: (§2)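 Donor neutrophils (healthy adults, 20−30 y), purified by dextran sedimentation, Ficoll Hypaque and hypotonic lysis, kept in Ca2+-free HBSS pH 7.4 at 4 °C. Cells at 6 × 10^5/mL with MeO-Suc-Ala-Ala-Pro-Val-p-nitroanilide 100 μM as elastase substrate, equilibrated 37 °C 2 min before compound addition. Mean ± SEM, n = 3 or 4.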

[4] = Antiinflammatory activity in human neutrophils assessed as inhibition of fMLP/CB-induced elastase release incubated for 5 mins prior to fMLP/CB challenge; type: functional, cell-based; details: Neutrophil; procedure, shortened: as §2
T47D = experiment: Cytotoxicity against human T47D cells after 3 hrs by Alamar Blue assay; type: functional; details: read-out: ED50 (the source's name)
MOLT-4 = experiment: Cytotoxicity against human MOLT4 cells after 6 hrs by Alamar Blue assay; type: functional; details: MOLT-4, 6 h, read-out: ED50 (the source's name)
K562 = experiment: Cytotoxicity against human K562 cells after 6 hrs by Alamar Blue assay; type: functional; details: K562, 6 h, read-out: ED50 (the source's name)

Structure (SMILES) | inhibition at 10 µM [1] | IC50 [2] | inhibition at 10 µM [3] | IC50 [4] | EC50 (T47D) | EC50 (MOLT-4) | EC50 (K562)
CC(=O)O[C@H]1[C@H](C(C)C)[C@@H]2[C@@H]([C@H]3C[C@](C)(O)[C@@H](OC(C)=O)CC[C@@](C)(OC(C)=O)[C@@H]2O3)[C@](O)(CCl)[C@H]1OC(C)=O | 9.36% | > 10 µM | 6.42% | > 10 µM | – | – | –
CC(=O)O[C@H]1[C@H](C(C)C)[C@@H]2[C@@H]([C@H]3C[C@](C)(O)[C@H](O)CC[C@@](C)(OC(C)=O)[C@@H]2O3)[C@](O)(CCl)[C@H]1OC(C)=O | 5.02% | > 10 µM | 7.3% | > 10 µM | – | – | –
CC(=O)O[C@H]1C[C@H](C(C)C)[C@@H]2[C@@H]([C@H]3C[C@](C)(O)[C@@H](OC(C)=O)CC[C@@](C)(OC(C)=O)[C@@H]2O3)[C@]1(O)CCl | 8.92% | > 10 µM | -1.19% | > 10 µM | – | – | –
CC(=O)O[C@H]1C[C@H](C(C)C)[C@@H]2[C@@H]([C@H]3C[C@](C)(O)[C@@H](O)CC[C@@](C)(OC(C)=O)[C@@H]2O3)[C@]1(O)CCl | 3.37% | > 10 µM | 9.18% | > 10 µM | – | – | –
C=C1[C@H]2[C@@H]([C@@H](C(C)C)C[C@@H]1O)[C@H]1O[C@@H]2C[C@](C)(O)[C@@H](OC(=O)Cc2ccccc2)CC[C@@]1(C)OC(=O)CCC | 81.6% | 3.13 µM | 89.2% | 2.92 µM | 8.58 µM | 4.35 µM | 7.97 µM
C=C1[C@H]2[C@@H]([C@H](C(C)C)[C@H](OC(C)=O)[C@@H]1O)[C@H]1O[C@@H]2C[C@](C)(O)[C@@H](OC(C)=O)CC[C@@]1(C)OC(=O)CCC | 10.5% | > 10 µM | 6.47% | > 10 µM | – | – | –
C=C1[C@H]2[C@@H]([C@@H](C(C)C)[C@H](O)[C@@H]1OC(C)=O)[C@H]1O[C@@H]2C[C@](C)(O)[C@@H](OC(C)=O)CC[C@@]1(C)OC(=O)CCC | 2.92% | > 10 µM | 16.8% | > 10 µM | – | – | –
C=C1[C@H]2[C@@H]([C@@H](C(C)C)[C@H](OC(C)=O)[C@@H]1O)[C@H]1O[C@@H]2C[C@](C)(O)[C@@H](O)CC[C@@]1(C)OC(=O)CCC | 1.17% | > 10 µM | 7.35% | > 10 µM | – | – | –
C=C1[C@H]2[C@H]([C@H]3O[C@@H]2C[C@](C)(O)[C@@H](OC(C)=O)CC[C@@]3(C)OC(C)=O)[C@H](C(C)C)C[C@@H]1O | 14.7% | > 10 µM | 7.33% | > 10 µM | – | – | –
C=C1[C@H]2[C@@H]([C@@H](C(C)C)C[C@@H]1O)[C@H]1O[C@@H]2C[C@](C)(O)[C@@H](O)CC[C@@]1(C)OC(C)=O | 7.14% | > 10 µM | 11.6% | > 10 µM | – | – | –
C=C1C[C@H]2O[C@H]([C@H]3[C@@H]2C(=C)[C@@H](O)C[C@@H]3C(C)C)[C@](C)(OC(C)=O)CC[C@@H]1O | 3.2% | > 10 µM | 0.62% | > 10 µM | – | – | –
O=c1[nH]cc(F)c(=O)[nH]1 [FLUOROURACIL] | – | – | – | – | 50.2 µM | 15.1 µM | 16.2 µM
